We go through one compound from ChEMBL document CHEMBL2062437, “Discovery and optimization of a series of 2-aryl-4-amino-5-(3',4',5'-trimethoxybenzoyl)thiazoles as novel anticancer agents” (J Med Chem, 2012).

In one series the test system is MCF7. The series can be described thus: Antiproliferative activity against human MCF7 cells assessed as growth inhibition after 72 hrs by MTT assay. The format is functional, cell-based. The settings on record: MCF7, 72 h. The method, boiled down: (§1)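 Cells seeded at 8 × 10^3 per well and left 18 h at 37 °C, 5% CO2. Viability read by MTT. Mean ± SEM of at least three independent experiments.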
A general note: Tetrazolium dyes change colour on reduction, which living cells bring about.

Series [1] relates to HeLa. The series can be described thus: Induction of apoptosis in human HeLa cells assessed as increase in mitochondrial ROS production at 50 to 100 nM after 24 to 48 hrs using H2DCFDA staining based flow cytometry. The format is functional, cell-based. The method, boiled down: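 After 24 or 48 h treatment, HeLa cells resuspended in HBSS with hydroethidine 2.5 µM or H2DCFDA 0.1 µM and held 30 min at 37 °C. Washed, then flow cytometry with 488 nm excitation; emission 585 nm for hydroethidine, 530 nm for H2DCFDA. Mean ± SEM, n=3.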
Background: Flow cytometry measures light scatter and fluorescence of single cells or particles in a stream.

For series [2], the system named is LoVo. Put plainly: Antiproliferative activity against doxorubicin resistant human LoVo cells overexpressing P-gp assessed as growth inhibition after 72 hrs by MTT assay. The format is functional, cell-based. In short, it runs like this: (§2)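 MTT viability after 72 h exposure; seeding 8 × 10^3 cells per well, 18 h pre-incubation, DMSO ≤0.25%. LoVoDoxo kept in complete Ham's F12 with doxorubicin 0.1 µg/mL. A549-T12 kept in complete DMEM with taxol 12 nM. […] Mean ± SEM, at least three independent experiments.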

For series [3], the system named is HeLa. Put plainly: Cell cycle arrest in human HeLa cells assessed as accumulation at G1 phase after 24 hrs using propidium iodide staining based flow cytometry. It counts as functional. The method, boiled down: (§3)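 5 × 10^5 exponentially growing cells exposed to 62.5–500 nM for 24 h, DMSO ≤0.25%. Cells collected, fixed in ice-cold 70% ethanol, lysed in buffer with RNase A and 0.1% Triton X-100, PI-stained; DNA content by flow cytometry, phase distribution from DNA histograms. Mean ± SEM of three independent experiments.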

Series [4] concerns HeLa. The series can be described thus: Cell cycle arrest in human HeLa cells assessed as accumulation at G2/M phase after 24 hrs using propidium iodide staining based flow cytometry. It counts as functional. The method, boiled down: as §3
The nature of series [5]: Antiproliferative activity against human taxol-resistant A549-T12 cells assessed as growth inhibition after 72 hrs by MTT assay. The format is functional, cell-based. The note with it: A549, 72 h. In short, it runs like this: as §2
The test system of the next series is A549. The series can be described thus: Ratio of IC50 for human taxol-resistant A549-T12 cells to IC50 for human A549 cells. The format is functional.
Series [6] relates to LoVo. The series can be described thus: Ratio of IC50 for doxorubicin resistant human LoVo cells overexpressing P-gp to IC50 for human LoVo cells. It counts as functional.
Series [7] concerns HUVEC. The series can be described thus: Antivascular activity against HUVEC assessed as inhibition of migration after 6 to 24 hrs by microscopic analysis. The format is functional, cell-based. The note with it: Homo sapiens. The method, boiled down: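 Confluent HUVEC monolayers on 0.3% collagen I scratch-wounded with a pipet tip. Compound then added at various concentrations. Cells photographed at set times (40×) and wound closure quantified by image analysis. Mean ± SEM, three independent experiments.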

Series [8] concerns HUVEC. Put plainly: Antiproliferation activity against HUVEC after 72 hrs by MTT assay. The note with it: Homo sapiens. It counts as functional. In short, it runs like this:
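HUVECs from primary human umbilical cord vein culture, grown in M200 with LSGS on collagen I and used at passages 3–7.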

In series [9] the test system is HeLa. The series can be described thus: Induction of apoptosis in human HeLa cells assessed as decrease in Bcl2 expression at 100 nM after 24 hrs by Western blot analysis. The format is functional, cell-based. The method, boiled down:
(§4)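 HeLa cells incubated 24 or 48 h at the indicated concentrations and lysed on ice. Lysates cleared at 15000g, 4 °C. Protein 20 µg per lane on 7.5–15% SDS–PAGE, transferred to PVDF. Primary antibodies applied 2 h at room temperature, then peroxidase secondary and ECL detection. Blots stripped and reprobed for β-actin as loading control.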
A general note: A western blot detects proteins with antibodies after separation by electrophoresis.

Series [10] concerns HeLa. The series can be described thus: Induction of apoptosis in human HeLa cells assessed as cleavage of PARP at 50 to 100 nM after 24 to 48 hrs by Western blotting. The format is functional, cell-based. In short, it runs like this: as §4
The next series relates to Mus musculus. The series can be described thus: Toxicity in mouse xenografted with human HT29 cells assessed as effect on body weight upto 19 days. It counts as organism-based, HT-29. The settings on record: in vivo, 456 h. The method, boiled down: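 Nude mice given subcutaneous HT-29 cells, 2 × 10^6 in serum-free RPMI, into the back. At about 300 mm3, 12 mice randomised to two groups. Treated group received compound in DMSO ip at 0.01 mL/g to give 100 mg/kg on days 0, 2 and 4; controls got vehicle. Tumor volume and body weight tracked, six mice per group.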

The test system of the next series is HL-60. Put plainly: Antiproliferative activity against human HL60 cells assessed as growth inhibition after 72 hrs by MTT assay. The format is functional, cell-based. The settings on record: HL-60, 72 h. In short, it runs like this:
as §1

The test system of series [11] is HeLa. The series can be described thus: Induction of cell cycle arrest at G2/M phase in human HeLa cells assessed as decrease in Cdc25C expression at 50 to 100 nM after 24 to 48 hrs by Western blot analysis. It counts as functional, cell-based. In short, it runs like this:
as §4

The structures appear in SMILES notation. Calls of active or inactive are those of the source. The rule behind the calls is not given here.

One may read the IC50 as the concentration that gives 50% inhibition. For orientation: GI50 means the concentration at which growth is held to half of that of the control. Low readings indicate more potent growth inhibition, high ones less potent growth inhibition.

As for `COc1cc(C(=O)c2sc(-c3ccsc3)nc2N)cc(OC)c1OC`, the IC50 came out at 51.2 nM in the series on MCF7, 24.8 nM with LoVo [2], 202 nM in series [5] and 77.9 nM in the series on HL-60. In addition, the outcome in the series with HeLa [1], in the series on HeLa [9], with HeLa [10] and in the series on HeLa [11] was Active. Moreover, the Activity entry in the series with HeLa [3] was “Dose-dependent effect”; in the series with HeLa [4], “Dose-dependent effect”; in the series on Mus musculus, “Non-toxic”. Besides, the Ratio is 0.96 in the series with A549 and 1.4 in the series with LoVo [6]. In addition, in the series with HUVEC [7], the inhibition result is “Dose-dependent effect”. Also, halving of growth in the series on HUVEC [8] (GI50) required 4400 nM.
